# Assay results reported in article PMC5755971 (Journal of the American Chemical Society, 2017).
# Where a SMILES comes first, the peptide text is derived from it. [ ]: non-standard residue; d: D form. Dolaproine = CO[C@@H]([C@@H]1CCCN1)[C@@H](C)C(=O)O; Dil = CC[C@H](C)[C@H](NC)[C@@H](CC(=O)O)OC; NMeV = CN[C@H](C(=O)O)C(C)C
# Columns and labels:
# human CD22 = conditions: cited from earlier work
# Daudi cells [1] = assay: cytotoxicity assay for ligand-toxin conjugates; assay type: cell-based; conditions: read-out: EC50 (cytotoxicity), 72h, MTT
# hCD22 [2] = biological target: T1, hCD22 (Homo sapiens, UniProt P20273); assay: flow cytometry competitive binding assay, Neu5Gc-PAA to hCD22-CHO cells
# T1 sequence (P20273 20-847): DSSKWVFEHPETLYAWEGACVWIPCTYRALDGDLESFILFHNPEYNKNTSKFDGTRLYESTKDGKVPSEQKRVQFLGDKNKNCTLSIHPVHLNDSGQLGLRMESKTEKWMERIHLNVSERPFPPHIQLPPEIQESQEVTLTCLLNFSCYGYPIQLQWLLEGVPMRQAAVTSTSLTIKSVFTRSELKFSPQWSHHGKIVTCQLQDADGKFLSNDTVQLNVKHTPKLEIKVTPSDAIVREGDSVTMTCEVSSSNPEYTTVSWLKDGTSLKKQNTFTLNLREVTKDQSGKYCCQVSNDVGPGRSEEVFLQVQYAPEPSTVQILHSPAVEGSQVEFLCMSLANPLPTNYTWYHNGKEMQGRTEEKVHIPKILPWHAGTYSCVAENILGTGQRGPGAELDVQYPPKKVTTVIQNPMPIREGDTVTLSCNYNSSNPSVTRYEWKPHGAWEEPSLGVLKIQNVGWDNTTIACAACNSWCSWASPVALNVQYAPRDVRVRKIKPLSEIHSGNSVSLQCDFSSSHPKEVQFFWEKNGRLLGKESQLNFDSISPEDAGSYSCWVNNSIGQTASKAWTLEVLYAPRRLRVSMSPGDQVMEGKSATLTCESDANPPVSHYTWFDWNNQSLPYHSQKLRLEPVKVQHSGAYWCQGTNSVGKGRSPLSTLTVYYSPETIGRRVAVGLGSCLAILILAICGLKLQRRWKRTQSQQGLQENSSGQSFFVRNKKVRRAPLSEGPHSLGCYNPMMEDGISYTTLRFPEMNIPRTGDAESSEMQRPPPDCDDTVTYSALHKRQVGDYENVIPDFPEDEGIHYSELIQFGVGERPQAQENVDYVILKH
# How it was run: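 Serial dilutions of sialoside ligands, quantified by periodate-resorcinol assay, mixed in cold HBSS/0.5% BSA with biotinylated Neu5Gcα2–6LacNAc-PAA (1 MDa, 1 μg/mL). ~10^6 hCD22-CHO cells added; 40 min, 4 °C, dark. Two washes, then streptavidin-PE (1:1000) for 30 min at 4 °C. Read by flow cytometry. Triplicate titrations; IC50 from curve fit, 0% = no polymer, 100% = polymer without competitor.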
# Daudi cells [3] = assay: uptake of ligand-FITC conjugates by Daudi cells in pure mouse serum; assay type: cell-based; conditions: 60 min, 37 °C
# How it was run: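 FITC-labelled ligand conjugates serially diluted and incubated with ~10^6 Daudi B cells in 100 uL pure mouse serum for 60 min at 37 °C. Cells washed twice in HBSS; uptake read by flow cytometry and curve-fitted.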
# hCD22 [4] = biological target: T1, hCD22; conditions: equilibrium dialysis at 4° C; cited from earlier work
molecule,measurement,setting,value
"CC(=O)NC1C(O)CC(O)(C(=O)O)OC1C(O)C(O)CNC(=O)c1ccc(-c2ccccc2)cc1 (stereo not shown) [1a, 9-N-biphenyl carboxamide-Neu5Ac]",affinity for human CD22,human CD22,low micromolar range
"CC[C@H](C)[C@@H]([C@@H](CC(=O)N1CCC[C@H]1[C@H](OC)[C@@H](C)C(=O)N[C@@H](Cc1ccccc1)C(=O)O)OC)N(C)C(=O)[C@@H](NC(=O)[C@@H](NC)C(C)C)C(C)C [MMAF, monomethyl auristatin F] (H-[NMeV]V[Dil][Dolaproine]F-OH)",EC50,Daudi cells [1],0.2 µM
"O=C(CF)N[C@H]1[C@H]([C@H](O)[C@H](O)CNC(=O)c2cccc(Oc3ccccc3)c2)OC(O)(C(=O)O)C[C@@H]1O (stereo partly shown) [1c, 9-N-m-phenoxybenzamide-Neu5FAc]",affinity for human CD22,human CD22,low micromolar range
CC(=O)NC1C(NC(=O)C[C@H](NC(=O)[C@H](C)NC(=O)[C@@H](NC(=O)[C@@H](N)CCCCN)C(C)C)C(=O)N[C@@H](CCCCN)C(=O)N[C@H](C(=O)O)[C@@H](C)O)OC(CO)C(OC2OC(CO)C(OC3OC(COC4OC(CO)C(O)C(O)C4OC4OC(CO)C(OC5OC(COC6(C(=O)[O-])CC(O)C(NC(C)=O)C([C@H](O)[C@H](O)CO)O6)C(O)C(O)C5O)C(O)C4NC(C)=O)C(O)C(OC4OC(CO)C(O)C(O)C4OC4OC(CO)C(OC5OC(COC6(C(=O)[O-])CC(O)C(NC(C)=O)C([C@H](O)[C@H](O)CO)O6)C(O)C(O)C5O)C(O)C4NC(C)=O)C3O)C(O)C2NC(C)=O)C1O.[Na+].[Na+] (stereo partly shown) [SGP],fold higher binding affinity for hCD22 compared to the monovalent ligand (6′SLN),hCD22 [2],three-fold higher
same,binding/uptake by Daudi cells,Daudi cells [3],weak or no binding/uptake
Neu5Acα2–6Galβ1–4GlcNAc [6′SLN],IC50,"hCD22 [2]; competition with Neu5Gc-PAA, 40 min, 4 °C",62 µM
same,Kd,hCD22 [4],32 µM
